Here are results for one compound from ChEMBL document CHEMBL2434922, “Microwave assisted synthesis of dihydrobenzo[4,5]imidazo[1,2-a]pyrimidin-4-ones; synthesis, in vitro antimicrobial and anticancer activities of novel coumarin substituted dihydrobenzo[4,5]imidazo[1,2-a]pyrimidin-4-ones” (2013).

Values after ≈ are worked out from the molar mass of the structure shown.

What all share (type): functional
In one experiment the test system is Candida albicans. In words: Antifungal activity against Candida albicans assessed as growth inhibition after 48 to 72 hrs by broth microdilution method.
Another experiment has as its system Enterococcus faecalis. In words: Antibacterial activity against Enterococcus faecalis assessed as growth inhibition after 18 hrs by broth microdilution method.
Another experiment concerns Aspergillus niger. In words: Antifungal activity against Aspergillus niger assessed as growth inhibition after 48 to 72 hrs by broth microdilution method.
Another experiment deals with Fusarium oxysporum. Description: Antifungal activity against Fusarium oxysporum assessed as growth inhibition after 48 to 72 hrs by broth microdilution method.
Another experiment relates to Streptococcus mutans. In words: Antibacterial activity against Streptococcus mutans assessed as growth inhibition after 18 hrs by broth microdilution method.
The next experiment concerns Aspergillus flavus. In words: Antifungal activity against Aspergillus flavus assessed as growth inhibition after 48 to 72 hrs by broth microdilution method.
Experiment [1] can be described thus: Cytotoxicity against mouse Daltons ascitic lymphoma cells assessed as dead cells at 100 ug/ml after 3 hrs by trypan blue exclusion assay relative to control. Put shortly: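 DAL cells (0.2 mL, 10⁶ cells/mL) mixed with ice-cold PBS pH 7.4 and compound (100 µg/mL), held at 37 °C under 5% CO₂ for 3 h. Aliquot then stained with 0.4% trypan blue in normal saline for 5–15 min at room temperature. Live and dead cells counted in a Neubauer chamber; % dead = dead/(dead+live) × 100.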

The next experiment deals with Pseudomonas aeruginosa. Description: Antibacterial activity against Pseudomonas aeruginosa assessed as growth inhibition after 18 hrs by broth microdilution method.
The next experiment has as its system Staphylococcus aureus. In words: Antibacterial activity against Staphylococcus aureus assessed as growth inhibition after 18 hrs by broth microdilution method.
In a further experiment the test system is Penicillium chrysogenum. Description: Antifungal activity against Penicillium chrysogenum assessed as growth inhibition after 48 to 72 hrs by broth microdilution method.
In a further experiment the test system is Klebsiella pneumoniae. In words: Antibacterial activity against Klebsiella pneumoniae assessed as growth inhibition after 18 hrs by broth microdilution method.
For a further experiment, the system named is Escherichia coli. Description: Antibacterial activity against Escherichia coli assessed as growth inhibition after 18 hrs by broth microdilution method.
A further experiment has as its system Aspergillus fumigatus. Description: Antifungal activity against Aspergillus fumigatus assessed as growth inhibition after 48 to 72 hrs by broth microdilution method.

As for `CC(C)c1cc(O)n2c(n1)nc1ccccc12`, the MIC stood at 3.12 µg/mL (≈ 13.7 µM) in the experiment with Candida albicans; 0.2 µg/mL (≈ 0.88 µM) in the experiment on Enterococcus faecalis; 25 µg/mL (≈ 110 µM) in the experiment with Aspergillus niger; 0.4 µg/mL (≈ 1.76 µM) in the experiment on Fusarium oxysporum; 25 µg/mL (≈ 110 µM) in the experiment on Streptococcus mutans; 1.6 µg/mL (≈ 7.04 µM) in the experiment with Aspergillus flavus. In addition, the MIC in the experiment with Pseudomonas aeruginosa stood at 12.5 µg/mL (≈ 55 µM); in the experiment with Staphylococcus aureus, 100 µg/mL (≈ 440 µM); in the experiment with Penicillium chrysogenum it was 0.2 µg/mL (≈ 0.88 µM); in the experiment on Klebsiella pneumoniae, 100 µg/mL (≈ 440 µM); with Escherichia coli, 12.5 µg/mL (≈ 55 µM); in the experiment with Aspergillus fumigatus it was 1.6 µg/mL (≈ 7.04 µM). Besides, the mortality at 100 µg/mL in [1] came out at 57%.
